Data published in ChEMBL document CHEMBL1123476, “Synthesis of congeners and prodrugs of the benzene maleimide photoadduct mitindomide as potential antitumor agents. 2” (J Med Chem, 1986).
Values joined by “and” are separate entries in the source; they are usually repeats but may differ in a detail not shown here. Equal entries are not always repeated.

How the values were obtained:
P388 [1] = test: Antitumor activity in P-388 lymphocytic leukemia system at 25 mg/kg dose levels per injection.; assay type: functional, Mus musculus
Summary of the method: (§1)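 P-388 leukemia in animals, Q01D×09 schedule: dose given daily for 9 days, in mg/kg per injection. Read-outs are survivors on day 4 (live/total animals), body-weight difference test minus control (g), and % T/C (median lifetime of treated ÷ median lifetime of controls × 100). Some compounds were tested in independent runs at different times.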

P388 [2] = test: Compound was tested for antitumor activity in P-388 lymphocytic leukemia system at 100 mg/kg dose levels per injection; 0/6; assay type: functional, Mus musculus; summary of the method: as §1
P388 [3] = test: Compound was tested for antitumor activity in P-388 lymphocytic leukemia system at 200 mg/kg dose levels per injection.; assay type: functional, organism-based; set-up: dose 200 mg/kg; settings: Mus musculus
Summary of the method: (§2)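 P-388 leukemia in vivo, dosed Q01D×09 (one injection daily for 9 days, mg/kg per injection). Activity is %T/C, the median lifetime of treated animals divided by that of controls, ×100. Live animals on day 4 were counted against the total (survivors day 4). Repeat tests were done independently at different times.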

P388 [4] = test: Antitumor activity in P-388 lymphocytic leukemia system and the difference in body weight calculated at 100 mg/kg dose levels per injection.; assay type: functional, Mus musculus
P388 [5] = test: Antitumor activity in P-388 lymphocytic leukemia system and the difference in body weight was calculated at 50 mg/kg dose levels per injection.; assay type: functional, Mus musculus; settings: 50 mg/kg
P388 [6] = test: Compound was tested for antitumor activity in P-388 lymphocytic leukemia system and the difference in body weight was calculated at 12.5 mg/kg dose levels per injection; assay type: functional, Mus musculus
P388 [7] = test: Compound was tested for antitumor activity in P-388 lymphocytic leukemia system at 200 mg/kg dose levels per injection; 0/6; assay type: functional, Mus musculus; summary of the method: as §1
P388 [8] = test: Compound was tested for antitumor activity in P-388 lymphocytic leukemia system at 100 mg/kg dose levels per injection; 3/6; assay type: functional, Mus musculus; summary of the method: as §1
P388 [9] = test: (§3) Antitumor activity in P-388 lymphocytic leukemia system at 50 mg/kg dose levels per injection.; assay type: functional, Mus musculus; summary of the method: as §1
P388 [10] = test: Antitumor activity in P-388 lymphocytic leukemia system and the difference in body weight was calculated at 25 mg/kg dose levels per injection.; assay type: functional, Mus musculus; settings: 25 mg/kg
P388 [11] = test: Antitumor activity in P-388 lymphocytic leukemia system at 25 mg/kg dose levels per injection; assay type: functional, Mus musculus; summary of the method: as §2
P388 [12] = test: Compound was tested for antitumor activity in P-388 lymphocytic leukemia system at 12.5 mg/kg dose levels per injection; 6/6; assay type: functional, Mus musculus; summary of the method: as §1
[13] = Solubility was determined; assay type: physicochemical
P388 [14] = test: Compound was tested for antitumor activity in P-388 lymphocytic leukemia system at 100 mg/kg dose levels per injection; Toxic; assay type: functional, organism-based; set-up: dose 100 mg/kg; settings: Mus musculus; summary of the method: as §2
P388 [15] = test: as §3; assay type: functional, Mus musculus; summary of the method: as §2; remark: listed apart in the source
P388 [16] = test: Compound was tested for antitumor activity in P-388 lymphocytic leukemia system at 12.5 mg/kg dose levels per injection; assay type: functional, Mus musculus; summary of the method: as §2
P388 [17] = test: Compound was tested for antitumor activity in P-388 lymphocytic leukemia system at 25 mg/kg dose levels per injection; 6/6; assay type: functional, Mus musculus; summary of the method: as §1
P388 [18] = test: Compound was tested for antitumor activity in P-388 lymphocytic leukemia system The difference in body weight was calculated at 12.5 mg/kg dose levels per injection; assay type: functional, Mus musculus
P388 [19] = test: Compound was tested for antitumor activity in P-388 lymphocytic leukemia system at 100 mg/kg dose levels per injection; 5/6; assay type: functional, Mus musculus; summary of the method: as §1
P388 [20] = test: (§4) Antitumor activity in P-388 lymphocytic leukemia system at 100 mg/kg dose levels per injection.; assay type: functional, Mus musculus; summary of the method: as §1
[21] = Solubility was determined; INS= less than 0.1; assay type: physicochemical
P388 [22] = test: as §4; assay type: functional, Mus musculus; summary of the method: as §2; remark: listed apart in the source
P388 [23] = test: Compound was tested for antitumor activity in P-388 lymphocytic leukemia system at 200 mg/kg dose levels per injection; 3/6; assay type: functional, Mus musculus; summary of the method: as §1
P388 [24] = test: Compound was tested for antitumor activity in P-388 lymphocytic leukemia system at 200 mg/kg dose levels per injection; assay type: functional, Mus musculus; summary of the method: as §2
P388 [25] = test: Compound was tested for antitumor activity in P-388 lymphocytic leukemia system at 200 mg/kg dose levels per injection; 5/6; assay type: functional, Mus musculus; summary of the method: as §1
P388 [26] = test: Compound was tested for antitumor activity in P-388 lymphocytic leukemia system and the difference in body weight was calculated at 400 mg/kg dose levels per injection; assay type: functional, Mus musculus
P388 [27] = test: Compound was tested for antitumor activity in P-388 lymphocytic leukemia system at 400 mg/kg dose levels per injection; 6/6; assay type: functional, Mus musculus; summary of the method: as §1
P388 [28] = test: Compound was tested for antitumor activity in P-388 lymphocytic leukemia system at 25 mg/kg dose levels per injection; assay type: functional, Mus musculus; summary of the method: as §2
P388 [29] = test: (§5) Antitumor activity in P-388 lymphocytic leukemia system at 200 mg/kg dose levels per injection.; assay type: functional, Mus musculus; summary of the method: as §1
P388 [30] = test: as §5; assay type: functional, Mus musculus; settings: 200 mg/kg; summary of the method: as §2
P388 [31] = test: Compound was tested for antitumor activity in P-388 lymphocytic leukemia system. at 400 mg/kg dose levels per injection; Toxic; assay type: functional, organism-based; set-up: dose 400 mg/kg; settings: Mus musculus; summary of the method: as §2
P388 [32] = test: Antitumor activity in P-388 lymphocytic leukemia system and the difference in body weight was calculated at 200 mg/kg dose levels per injection.; assay type: functional, Mus musculus; settings: 200 mg/kg
P388 [33] = test: Compound was tested for antitumor activity in P-388 lymphocytic leukemia system. The difference in body weight was calculated at 25 mg/kg dose levels per injection; assay type: functional, Mus musculus
P388 [34] = test: Compound was tested for antitumor activity in P-388 lymphocytic leukemia system and the difference in body weight was calculated at 68.8 mg/kg dose levels per injection; assay type: functional, Mus musculus
P388 [35] = test: Compound was tested for antitumor activity in P-388 lymphocytic leukemia system at 114.7 mg/kg dose levels per injection; 2/6; assay type: functional, Mus musculus; summary of the method: as §1
P388 [36] = test: Compound was tested for antitumor activity in P-388 lymphocytic leukemia system at 68.8 mg/kg dose levels per injection; 6/6; assay type: functional, Mus musculus; summary of the method: as §1
P388 [37] = test: Compound was tested for antitumor activity in P-388 lymphocytic leukemia system at 41.3 mg/kg dose levels per injection; assay type: functional, Mus musculus; summary of the method: as §2
P388 [38] = test: Compound was tested for antitumor activity in P-388 lymphocytic leukemia system and the difference in body weight was calculated at 41.3 mg/kg dose levels per injection; assay type: functional, Mus musculus
P388 [39] = test: Compound was tested for antitumor activity in P-388 lymphocytic leukemia system. The difference in body weight was calculated at 24.8 mg/kg dose levels per injection; assay type: functional, Mus musculus
P388 [40] = test: Compound was tested for antitumor activity in P-388 lymphocytic leukemia system at 41.3 mg/kg dose levels per injection; 6/6; assay type: functional, Mus musculus; summary of the method: as §1
P388 [41] = test: Compound was tested for antitumor activity in P-388 lymphocytic leukemia system at 191.2 mg/kg dose levels per injection; 0/6; assay type: functional, Mus musculus; summary of the method: as §1
P388 [42] = test: Compound was tested for antitumor activity in P-388 lymphocytic leukemia system at 24.8 mg/kg dose levels per injection; assay type: functional, Mus musculus; summary of the method: as §2
P388 [43] = test: Compound was tested for antitumor activity in P-388 lymphocytic leukemia system at 24.8 mg/kg dose levels per injection; 6/6; assay type: functional, Mus musculus; summary of the method: as §1
P388 [44] = test: Compound was tested for antitumor activity in P-388 lymphocytic leukemia system and the difference in body weight was calculated at 114.7 mg/kg dose levels per injection; assay type: functional, Mus musculus
P388 [45] = test: Compound was tested for antitumor activity in P-388 lymphocytic leukemia system at 68.8 mg/kg dose levels per injection; assay type: functional, Mus musculus; summary of the method: as §2
P388 [46] = test: Compound was tested for antitumor activity in P-388 lymphocytic leukemia system. at 200 mg/kg dose levels per injection; assay type: functional, Mus musculus; summary of the method: as §2

## O=C1C2C3C=CC(C2C(=O)N1CO)C1C2C(=O)N(CO)C(=O)C2C31 (stereo not given)
P388 [1]
  Survivors at day 4: 6
P388 [2]
  Survivors at day 4: 0
P388 [3]
  T/C: Toxic
P388 [4]
  Weight difference: -8.2 g
P388 [5]
  Weight difference: -5.6 g and -6.5 g
P388 [6]
  Weight difference: -0.7 g
P388 [7]
  Survivors at day 4: 0
P388 [8]
  Survivors at day 4: 3
P388 [9]
  Survivors at day 4: 6
P388 [10]
  Weight difference: -2.5 g and -3.3 g
P388 [11]; 25 mg/kg
  T/C: 140% and 157%
P388 [12]
  Survivors at day 4: 6
[13]
  Solubility: 0.8%
P388 [14]
  T/C: Toxic
P388 [15]; 50 mg/kg
  T/C: 195% and 208%
P388 [16]
  T/C: 105%

## O=C1NC(=O)C2C3C=CC(C12)C1C2C(=O)NC(=O)C2C31 (stereo not given)
P388 [17]
  Survivors at day 4: 6
P388 [18]
  Weight difference: 0.2 g
P388 [19]
  Survivors at day 4: 5
P388 [3]
  T/C: Toxic
P388 [20]
  Survivors at day 4: 6
[21]
  Solubility: Insoluble
P388 [22]
  T/C: 94%
  Weight difference: -3.4 g
P388 [22]; 100 mg/kg
  T/C: 177%
P388 [23]
  Survivors at day 4: 3
P388 [9]
  Survivors at day 4: 6
P388 [24]; 200 mg/kg
  Weight difference: -7.3 g and -3.1 g
P388 [11]; 25 mg/kg
  T/C: 149% and 142%
P388 [12]
  Survivors at day 4: 6
P388 [25]
  Survivors at day 4: 5
P388 [15]; 50 mg/kg
  T/C: 172% and 168%
  Weight difference: -2.2 g and -2 g
P388 [16]
  T/C: 119%

## O=C1C2C3C=CC(C2C(=O)N1CN1CCSCC1)C1C2C(=O)N(CN4CCSCC4)C(=O)C2C31 (stereo not given)
P388 [1]
  Survivors at day 4: 6
P388 [26]
  Weight difference: -5.7 g
P388 [27]
  Survivors at day 4: 6
P388 [28]
  T/C: 99%
P388 [4]; 100 mg/kg
  Weight difference: -2.9 g and -2.1 g
P388 [29]
  Survivors at day 4: 6
P388 [20]
  Survivors at day 4: 6
P388 [30]
  T/C: 166% and 194%
P388 [5]
  Weight difference: -1.4 g and -2.1 g
[21]
  Solubility: Insoluble
P388 [22]; 100 mg/kg
  T/C: 148% and 165%
P388 [31]
  T/C: Toxic
P388 [9]
  Survivors at day 4: 6
P388 [32]
  Weight difference: -5.1 g and -5.2 g
P388 [33]
  Weight difference: -1.3 g
P388 [15]; 50 mg/kg
  T/C: 166% and 121%

## CN1CCN(CN2C(=O)C3C4C=CC(C3C2=O)C2C3C(=O)N(CN5CCN(C)CC5)C(=O)C3C42)CC1.Cl (stereo not given)
P388 [34]
  Weight difference: -4.6 g
P388 [35]
  Survivors at day 4: 2
P388 [36]
  Survivors at day 4: 6
P388 [37]
  T/C: 130%
P388 [38]
  Weight difference: -1.8 g
P388 [39]
  Weight difference: 1.2 g
P388 [40]
  Survivors at day 4: 6
P388 [41]
  Survivors at day 4: 0
P388 [42]
  T/C: 113%
P388 [43]
  Survivors at day 4: 6
P388 [44]
  Weight difference: -5.9 g
P388 [45]
  T/C: 172%

## CC12C=CC(C)(C3C(=O)NC(=O)C31)C1C3C(=O)NC(=O)C3C12 (stereo not given)
P388 [46]
  T/C: 97%
P388 [17]
  Survivors at day 4: 6
P388 [28]
  Weight difference: -1.5 g
P388 [29]
  Survivors at day 4: 6
P388 [20]
  Survivors at day 4: 6
[21]
  Solubility: Insoluble
P388 [22]
  T/C: 109%
  Weight difference: -4.8 g
P388 [9]
  Survivors at day 4: 6
P388 [24]
  Weight difference: -6.1 g
P388 [11]
  T/C: 103%
P388 [15]
  T/C: 108%
  Weight difference: -3.7 g
